Results gathered from unrelated publications.
Lines come from different studies, so protocols differ.
Cell line: PANC-1
Read-out: cell growth or viability

SMILES	technique	time	endpoint	result
O=C(O)/C=C/c1ccc(O)c(O)c1	MTT	–	IC50	4.1 µM
COc1cccc2c1C(=O)c1c(O)c3c(c(O)c1C2=O)C[C@@](O)(C(=O)CO)C[C@@H]3O[C@H]1C[C@H](N)[C@H](O)[C@H](C)O1	WST-1	72 h	IC50	0.53 µM
Cc1ccc2[nH]c(=O)c3cc(C(=O)NCCCN(C)Cc4ccccc4)sc3c2c1	MTT	24 h	IC50	16.8 µM
CC(=O)c1ccc(/N=N/c2cc(/C=C/C(=O)O)ccc2O)cc1	MTT	–	IC50	> 50 µM
Cc1ncsc1-c1ccc(CNC(=O)[C@@H]2C[C@@H](O)CN2C(=O)[C@@H](NC(=O)CCCCCCCCCCCC(=O)NCCCCC#Cc2cccc(-c3nn(-c4nc(C(=O)O)cs4)c(CC4CC4)c3Cc3ccc(S(N)(=O)=O)cc3)c2)C(C)(C)C)cc1	CCK-8	72 h	GI50	16.1 µM
CC(=O)c1ccc(N=Nc2c(C(=O)O)cc(O)c(O)c2O)cc1	MTT	–	IC50	12.7 µM
CNc1ncc2cc(-c3ccc(-c4cccc(C)n4)cc3Cl)c(=O)n(C[C@H]3OC[C@H](N)CO3)c2n1	MTT	24 h	IC50	23.2 µM
CCN(CC)CCCC(C)Nc1cnc(C(=O)Nc2cc(F)cc3cccnc23)cn1 (centres unmarked)	MTT	–	IC50	7.2 µM
COc1cccc(C(=O)O[C@@H]2CN3Cc4c(cc5c(c4OC)OCO5)[C@@]24C=C[C@H](OC)C[C@@H]34)c1	WST-1	–	IC50	8.7 µM
O=C(O)c1cc(O)c(O)c(O)c1	MTT	–	IC50	17.9 µM
COc1cc(Nc2nccc(-c3cnn4nc(OC)ccc34)n2)cc(C(F)(F)F)c1	ATP luminescence	–	IC50	0.76 µM
COc1ccc(C(=O)O[C@@H]2CN3Cc4c(cc5c(c4OC)OCO5)[C@@]24C=C[C@H](OC)C[C@@H]34)cc1	WST-1	–	IC50	> 10 µM
CC(C)C[C@H](NC(=O)[C@H](Cc1ccccc1)NC(=O)c1cnccn1)B(O)O	ATP luminescence	–	IC50	0.01 µM
COc1c2c(cc3c1OCO3)[C@]13C=C[C@H](OC)C[C@H]1N(C2)C[C@H]3OC(=O)c1cccc(C)c1	WST-1	–	IC50	> 10 µM
